Assay [1] can be described thus: Antiangiogenic activity against BAEC assessed as inhibition of tube formation after 7 hrs by matrigel assay. The class given is functional. Particulars: Bos taurus. The method in brief:
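Wells coated with Matrigel (about 10.5 mg/mL), polymerized at least 30 min at 37 °C. 5×10^4 BAE cells seeded in DMEM with a range of compound concentrations. Incubated 7 h at 37 °C, 5% CO2, then viewed and photographed at 200×. Two observers scored tube formation. Value is the minimal concentration inhibiting differentiation.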

The nature of assay [2]: Antiproliferative activity against BAEC after 3 days by MTT assay. Particulars: Bos taurus, 72 h. The class given is functional. The method in brief: (§1)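 MTT dye reduction. 3×10^3 BAE cells (collagenase-isolated) or 5×10^3 HT-29 cells per well in DMEM with 10% FBS, exposed to serial dilutions for 3 days at 37 °C, 5% CO2. MTT (5 mg/ml in PBS) added for 4 h, formazan dissolved in 0.04 N HCl/2-propanol, absorbance at 550 nm. Triplicate; IC50 is the concentration giving 50% survival. Compounds from 10 mg/mL DMSO stocks.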
A general note: Tetrazolium assays rely on reduction of a dye to a coloured formazan, in cell work by metabolically active cells.

The test system of assay [3] is HT-29. Put plainly: Antiproliferative activity against human HT-29 cells after 3 days by MTT assay. Format: functional, cell-based. Particulars: HT-29, 72 h. The method in brief: as §1
Assay [4] has as its system HT-29. The assay can be described thus: Inhibition of VEGF protein production in human HT-29 cells at 10 ug/mL after 72 hrs by ELISA relative to control. The class given is functional. The method in brief:
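HT-29 cells at 70–80% confluence were serum-starved 24 h, then treated 72 h with compound in DMSO. VEGF secreted into culture supernatants was measured by human VEGF ELISA kit in ng/mL and compared with untreated and DMSO controls. At least three measurements per condition; mean ± SEM; one-sample t-tests.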
(ELISA stands for enzyme-linked immunosorbent assay.)

In assay [5] the test system is HT-29. The assay can be described thus: Inhibition of VEGF mRNA expression in human HT-29 cells at 10 ug/mL after 48 hrs by RT-PCR analysis relative to control; values are per cent of control. Conditions: HT-29, 48 h.
Assay [6] has as its system HT-29. Put plainly: Inhibition of VEGF protein production in human HT-29 cells at 10 ug/mL after 72 hrs by ELISA relative to control; values are per cent of control. Particulars: HT-29, 72 h.
The test system of assay [7] is HT-29. The assay can be described thus: Inhibition of VEGF mRNA expression in human HT-29 cells at 20 ug/mL after 48 hrs by RT-PCR analysis relative to control; values are per cent of control. Conditions: HT-29, 48 h.
For assay [8], the system named is HT-29. Put plainly: Inhibition of VEGF protein production in human HT-29 cells at 20 ug/mL after 72 hrs by ELISA relative to control; values are per cent of control. Particulars: HT-29, 72 h.

Converted amounts (≈) assume the structure as drawn. The source made the active and inactive calls. No cut-off for these calls is given here.

As to `Oc1ccc(/C=C/c2ccccc2)cc1` [(E)-4-STYRYLPHENOL], in assay [1], the minimum inhibitory concentration (MIC) – broadly, the lowest concentration found to suppress growth – turned out to be 32 µM (≈ 6.28 µg/mL). In addition, the IC50 – broadly, the midpoint of a concentration-inhibition curve – stood at 33.6 µM in assay [2] and 34.6 µM in the assay on HT-29 [3].

For the molecule `COc1ccc(/C=C/c2ccccc2)cc1`, in assay [1], the MIC was found to be 475 µM (≈ 99.9 µg/mL). Further, the IC50 in assay [2] is 418 µM; in the assay with HT-29 [3], 26 µM.

On to `COc1ccccc1/C=C/c1ccccc1`, for which the inhibition entry in the assay with HT-29 [4] was “Active”. In addition, the MIC in assay [1] was 59.5 µM (≈ 12.5 µg/mL). Besides, the IC50 in assay [2] is 152 µM; in the assay on HT-29 [3], 42.8 µM. Also, the level, % of control at 10 µg/mL in the assay with HT-29 [5] was 70%.

With `C=CCOc1ccccc1/C=C/c1ccccc1`, the figures for the level, % of control at 10 µg/mL in the assay with HT-29 [6] and with HT-29 [5] were 41% and 50%, respectively. Moreover, in assay [1], the MIC stood at 53 µM (≈ 12.5 µg/mL). The IC50 in assay [2] was 313 µM; in the assay on HT-29 [3], 55 µM.

Take `Oc1ccc(/C=C/c2cc(O)cc(O)c2)cc1` [RESVERATROL]: the MIC in assay [1] turned out to be 54.8 µM (≈ 12.5 µg/mL). In addition, the IC50 was 48 µM in assay [2] and 110 µM in the assay on HT-29 [3]. Further, the level, % of control at 20 µg/mL in the assay with HT-29 [7] is 86%; with HT-29 [8], 65%.

With `Oc1ccccc1/C=C/c1ccccc1`, the values for the level, % of control at 10 µg/mL with HT-29 [6] and in the assay with HT-29 [5] were 41% and 91%, respectively. Further, in assay [1], the MIC came out at 32 µM (≈ 6.28 µg/mL). The results for the IC50 (in assay [2]; in the assay on HT-29 [3]) were 107 µM and 112 µM, respectively.

On to `Oc1cccc(/C=C/c2ccccc2)c1` [(E)-3-STILBENOL], for which, in assay [1], the MIC was 32 µM (≈ 6.28 µg/mL). Also, the IC50 came out at 91.7 µM in assay [2] and 127 µM in the assay with HT-29 [3].

As for `C=CCOc1ccc(/C=C/c2ccccc2)cc1`, the MIC in assay [1] is 106 µM (≈ 25 µg/mL). Moreover, the IC50 in assay [2] is more than 400 µM; with HT-29 [3], 23 µM.

The values above are taken from ChEMBL document CHEMBL2385016, “Inhibition of VEGF expression in cancer cells and endothelial cell differentiation by synthetic stilbene derivatives” (Bioorg Med Chem, 2013).
